Test results: ChEMBL document CHEMBL2203156, “Design, synthesis and pharmacological characterization of coumarin-based fluorescent analogs of excitatory amino acid transporter subtype 1 selective inhibitors, UCPH-101 and UCPH-102” (Bioorg Med Chem, 2012)

How the values were obtained:
Assay type in all cases: cell-based
[1] = target: T1, Excitatory amino acid transporter 3 (Homo sapiens, UniProt P43005); test: Inhibition of [3H]-D-aspartate uptake at human EAAT3 expressed in HEK293 cells after 6 mins by scintillation counting
T1 sequence (P43005 whole entry): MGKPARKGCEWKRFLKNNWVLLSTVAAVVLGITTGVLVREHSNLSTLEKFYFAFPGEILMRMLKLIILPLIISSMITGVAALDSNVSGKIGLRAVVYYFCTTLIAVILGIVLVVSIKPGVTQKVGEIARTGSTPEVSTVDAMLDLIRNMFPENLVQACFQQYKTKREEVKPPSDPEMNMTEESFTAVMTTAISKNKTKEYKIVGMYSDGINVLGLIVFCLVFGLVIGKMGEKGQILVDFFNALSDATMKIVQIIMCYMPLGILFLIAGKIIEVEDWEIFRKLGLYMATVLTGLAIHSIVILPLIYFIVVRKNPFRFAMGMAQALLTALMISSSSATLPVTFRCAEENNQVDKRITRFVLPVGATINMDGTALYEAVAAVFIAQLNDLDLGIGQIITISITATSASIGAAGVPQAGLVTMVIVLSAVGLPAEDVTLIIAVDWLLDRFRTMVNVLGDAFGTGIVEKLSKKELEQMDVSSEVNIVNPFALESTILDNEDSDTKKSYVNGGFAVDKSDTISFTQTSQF
Outline: (§1)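 Each transporter subtype stably expressed in its own HEK293 cell line. Inhibitor potency measured as block of [³H]-D-aspartate uptake into these cells and reported as IC₅₀ values.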

[2] = target: Excitatory amino acid transporter 2 (Homo sapiens, UniProt P43004); test: Inhibition of [3H]-D-aspartate uptake at human EAAT2 expressed in HEK293 cells after 6 mins by scintillation counting; outline: as §1
Sequence of Excitatory amino acid transporter 2 (P43004 whole entry): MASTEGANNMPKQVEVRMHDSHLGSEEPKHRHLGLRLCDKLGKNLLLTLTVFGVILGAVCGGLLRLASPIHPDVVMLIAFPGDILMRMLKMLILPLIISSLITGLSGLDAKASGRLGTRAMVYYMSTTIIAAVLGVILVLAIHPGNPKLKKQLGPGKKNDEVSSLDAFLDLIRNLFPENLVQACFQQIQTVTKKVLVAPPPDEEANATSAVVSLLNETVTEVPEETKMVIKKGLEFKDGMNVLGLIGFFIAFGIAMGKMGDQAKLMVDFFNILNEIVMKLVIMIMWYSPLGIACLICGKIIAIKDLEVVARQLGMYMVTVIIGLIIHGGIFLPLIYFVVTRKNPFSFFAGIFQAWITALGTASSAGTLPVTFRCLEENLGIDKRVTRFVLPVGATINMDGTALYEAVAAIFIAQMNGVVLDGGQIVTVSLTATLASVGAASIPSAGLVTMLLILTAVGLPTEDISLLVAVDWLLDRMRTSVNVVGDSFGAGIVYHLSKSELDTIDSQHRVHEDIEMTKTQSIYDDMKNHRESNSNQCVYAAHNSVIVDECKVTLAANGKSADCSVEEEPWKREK

[3] = target: Excitatory amino acid transporter 1 (Homo sapiens, UniProt P43003); test: Inhibition of [3H]-D-aspartate uptake at human EAAT1 expressed in HEK293 cells after 6 mins by scintillation counting; outline: as §1
Sequence of Excitatory amino acid transporter 1 (P43003 whole entry): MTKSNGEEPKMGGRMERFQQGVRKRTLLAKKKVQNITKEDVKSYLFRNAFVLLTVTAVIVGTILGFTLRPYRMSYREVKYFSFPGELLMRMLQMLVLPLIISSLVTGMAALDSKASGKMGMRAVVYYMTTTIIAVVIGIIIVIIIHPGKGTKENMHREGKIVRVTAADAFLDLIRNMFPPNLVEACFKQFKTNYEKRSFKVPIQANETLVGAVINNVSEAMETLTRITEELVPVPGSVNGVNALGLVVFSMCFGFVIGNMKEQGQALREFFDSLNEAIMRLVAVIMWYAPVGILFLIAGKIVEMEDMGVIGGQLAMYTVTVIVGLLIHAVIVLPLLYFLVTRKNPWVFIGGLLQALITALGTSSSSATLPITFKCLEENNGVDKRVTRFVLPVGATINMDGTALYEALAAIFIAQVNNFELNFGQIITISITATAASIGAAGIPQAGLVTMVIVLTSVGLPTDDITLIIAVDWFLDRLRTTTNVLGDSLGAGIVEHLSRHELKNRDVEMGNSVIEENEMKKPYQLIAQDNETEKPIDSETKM

CCN(CC)c1ccc2c(C3CC(=O)C4=C(C3)OC(N)=C(C#N)C4C)cc(=O)oc2c1 (stereo not drawn)
IC50 [1]: > 300 µM
IC50 [2]: > 300 µM
IC50 ([3]; read-out: IC50): 14 µM

COc1ccc2c(C3CC(=O)C4=C(C3)OC(N)=C(C#N)C4C)cc(=O)oc2c1 (stereo not drawn)
IC50 [1]: > 300 µM
IC50 [2]: > 300 µM
IC50 ([3]; read-out: IC50): 17 µM
IC50 ([3]; read-out: pIC50 (converted)): 16.2 µM

CCN(CC)c1ccc2c(C)c(-c3ccc(C4C(C#N)=C(N)OC5=C4C(=O)CC(c4ccccc4)C5)cc3)c(=O)oc2c1 (stereo not drawn)
IC50 [1]: > 300 µM
IC50 [2]: > 300 µM
IC50 ([3]; read-out: IC50): > 300 µM
IC50 ([3]; read-out: pIC50 (converted)): > 316 µM

COc1ccc2c(C)c(-c3ccc(C4C(C#N)=C(N)OC5=C4C(=O)CC(c4ccccc4)C5)cc3)c(=O)oc2c1 (stereo not drawn)
IC50 [1]: > 300 µM
IC50 [2]: > 300 µM
IC50 ([3]; read-out: IC50): > 300 µM
IC50 ([3]; read-out: pIC50 (converted)): > 316 µM

CCN(CC)c1ccc2c(C3C(C#N)=C(N)OC4=C3C(=O)CC(c3cccc5ccccc35)C4)cc(=O)oc2c1 (stereo not drawn)
IC50 [1]: > 300 µM
IC50 [2]: > 300 µM
IC50 ([3]; read-out: IC50): > 300 µM
IC50 ([3]; read-out: pIC50 (converted)): > 316 µM

COc1ccc2c(C3C(C#N)=C(N)OC4=C3C(=O)CC(c3ccccc3)C4)cc(=O)oc2c1 (stereo not drawn)
IC50 [1]: > 300 µM
IC50 [2]: > 300 µM
IC50 ([3]; read-out: IC50): > 300 µM
IC50 ([3]; read-out: pIC50 (converted)): > 316 µM
